Experimental data taken from ChEMBL document CHEMBL1765030, “Discovery and preclinical evaluation of a novel class of cytotoxic propynoic acid carbamoyl methyl amides (PACMAs)” (J Med Chem, 2011).
The source made the active and inactive calls. No cut-off for these calls is given here.

Experiments:
[1] = tested on: HEY; test: Cytotoxicity against human HEY cells after 72 hrs by MTT assay; type: functional, cell-based
In short: (§1)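 Cells were attached overnight, then continuously exposed to drug for 72 h. MTT (0.5 mg/mL final) was added for 4 h at 37 °C, formazan dissolved in DMSO, and A570 read; all in triplicate. IC50 came from log(concentration) vs % cells killed. Media: RPMI-1640 for HT29, HCT116 p53+/+ and p53−/−, and HEY; DMEM for MDA-MB-435 and UMUC3; all with 10% FBS, 37 °C, 5% CO₂.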

[2] = Octanol-water distribution coefficient, log P of the compound; type: physicochemical
[3] = tested on: HT-29; test: Cytotoxicity against human HT-29 cells after 72 hrs by MTT assay; type: functional, cell-based; conditions: HT-29, 72 h; in short: as §1
[4] = tested on: HCT-116; test: Cytotoxicity against human HCT116 cells […] after 72 hrs by MTT assay; type: functional, cell-based; conditions: HCT-116, 72 h; in short: as §1
[5] = tested on: HCT-116; test: Cytotoxicity against p53 deficient human HCT116 cells […] after 72 hrs by MTT assay; type: functional, cell-based; conditions: HCT-116, 72 h; in short: as §1
[6] = tested on: MDA-MB-435; test: Cytotoxicity against human MDA-MB-435 cells after 72 hrs by MTT assay; type: functional, cell-based; conditions: MDA-MB-435, 72 h; in short: as §1
[7] = tested on: UMUC3; test: Cytotoxicity against human UM-UC-3 cells after 72 hrs by MTT assay; type: functional, cell-based; conditions: UMUC3, 72 h; in short: as §1
[8] = tested on: 5637; test: Cytotoxicity against human 5637 cells after 72 hrs by MTT assay; type: functional, cell-based; conditions: Homo sapiens, 5637, 72 h
[9] = tested on: NCI/ADR-RES; test: Cytotoxicity against human NCI/ADR-RES cells after 72 hrs by MTT assay; type: functional, cell-based
[10] = tested on: MDA-MB-435; test: Cytotoxicity against human MDA-MB-435 cells at 1 uM after 24 hrs using crystal violet staining by colony formation assay; type: functional, cell-based
In short: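 Cells were plated at 1000 per well, attached overnight, and exposed to 1 μM for 24 h. They were then washed and grown in fresh medium for 8–10 days until colonies formed, fixed in 1% glutaraldehyde for 30 min, and stained with 2% crystal violet for 30 min. Vehicle was DMSO.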

[11] = tested on: MDA-MB-435; test: Increase of mitochondrial superoxide accumulation in human MDA-MB-435 cells at IC50 to 3 times IC50 after 24 hrs by flow cytometry; type: functional, cell-based
In short: (§2)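 Cells were drug-treated at two concentrations for 24 h, then loaded with 5 μM MitoSOX Red for 10 min at 37 °C and washed three times in HBSS. Cells were either viewed by fluorescence microscopy or trypsinized, washed twice in HBSS and read by flow cytometry; untreated cells served as control.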

[12] = tested on: MDA-MB-435; test: Increase of mitochondrial superoxide accumulation in human MDA-MB-435 cells at IC50 to 3 times IC50 after 24 hrs by fluorescence microscopic analysis; type: functional, cell-based; in short: as §2
[13] = tested on: MDA-MB-435; test: Increase of reactive oxygen species accumulation in human MDA-MB-435 cells at IC50 to 3 times IC50 after 24 hrs by fluorescence microscopic analysis; type: functional, cell-based
[14] = tested on: MDA-MB-435; test: Increase of mitochondrial superoxide accumulation in human MDA-MB-435 cells at 1.5 uM after 24 hrs by fluorescence microscopic analysis; type: functional, cell-based
In short: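 MDA-MB-435 cells (DMEM, 10% FBS, 37 °C, 5% CO₂) treated 24 h, then loaded with 5 μM MitoSOX Red mitochondrial superoxide indicator for 10 min at 37 °C; washed three times with HBSS to remove excess dye and viewed under a fluorescence microscope for mitochondrial superoxide staining pattern, compared with untreated cells.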

SMILES	IC50 [1] [µM]	logP [2]	IC50 [3] [µM]	IC50 [4] [µM]	IC50 [5] [µM]	IC50 [6] [µM]	IC50 [7] [µM]	IC50 [8] [µM]	IC50 [9] [µM]	Activity [10]	Activity [11]	Activity [12]	Activity [13]	Activity [14]
C#CC(=O)N(c1ccccc1)C(C(=O)NC1CCCCC1)c1cccs1 (centres undefined)	> 10	3.07	> 10	14	> 20	> 10	> 20	3.5	1.3	Active	Active	Active		
C#CC(=O)N(c1ccc(OC)cc1OC)C(C(=O)NC1CCCC1)c1cccs1 (centres undefined)	4.1	2.26	2.3	6.9	7	1.7	> 20	1.7	0.4	Active				
C#CC(=O)N(c1ccc(-n2cnnn2)c(C)c1)C(C(=O)NC1CCCC1)c1ccccc1 (centres undefined)	1.9	3.54	1.5	7.2	5.7	0.6	7.8	0.4	1	Active				
O=C(O)c1ccccc1C1c2cc(Cl)c(O)cc2Oc2cc(O)c(Cl)cc21													inactive	
C#CC(=O)N(c1cccc(C(F)(F)F)c1)C(C(=O)NC1CCCC1)c1ccc(F)cc1 (centres undefined)	2.4	4.38	4.8	7.5	6.9	5.2	8	0.5	0.4	Active				
C#CC(=O)N(c1cc(OC)cc(OC)c1)C(C(=O)NC1CCCC1)c1ccc(OC)cc1 (centres undefined)	2.3	2.33	2.1	15	> 20	2.4	> 20	1.9	0.3	Active				
CC(=O)O[C@H]1C(=O)[C@@]2(C)[C@H]([C@H](OC(=O)c3ccccc3)[C@]3(O)C[C@H](OC(=O)[C@H](O)[C@@H](NC(=O)c4ccccc4)c4ccccc4)C(C)=C1C3(C)C)[C@]1(OC(C)=O)CO[C@@H]1C[C@@H]2O [PACLITAXEL]		0.54								Active				inactive
C#CC(=O)N(c1ccc2ccccc2c1)C(C(=O)NC1CCCC1)c1ccccc1 (centres undefined)	1.7	4.11	4.9	6.8	7.4	7.3	> 20	0.5	0.3	Active				
C#CC(=O)N(Cc1ccc2c(c1)OCO2)C(C(=O)NCc1ccccc1)c1ccccc1F (centres undefined)	> 10	3.32	> 10	> 10	> 20	> 10	> 20	2.8	1.3	Active				
C#CC(=O)N(c1ccc(OC)c(OC)c1)C(C(=O)NC1CCCC1)c1cccs1 (centres undefined)	3.4	2.26	5.5	7.7	9.6	2	> 20	2	0.9	Active				
C#CC(=O)N(c1cccc(OC)c1)C(C(=O)NC1CCCC1)c1cccs1 (centres undefined)	1.9	2.55	2.3	7.2	5.6	1.7	6.9	0.3	0.3	Active				
COc1cccc2c1C(=O)c1c(O)c3c(c(O)c1C2=O)C[C@@](O)(C(=O)CO)C[C@@H]3O[C@H]1C[C@H](N)[C@H](O)[C@H](C)O1 [DOXORUBICIN]		-0.82								Active				
C#CC(=O)N(c1cccc(C(F)(F)F)c1)C(C(=O)NC1CCCCC1)c1cccs1 (centres undefined)	5.2	3.88	6	8.3	10.4	6.9	> 20	1.6	0.4	Active				
C#CC(=O)N(c1ccc2c(c1)OCCO2)C(C(=O)NC1CCCC1)c1ccccc1 (centres undefined)	4.1	2.62	3.2	17.3	> 20	1.8	> 20	1.9	0.3	Active				
C#CC(=O)N(c1ccccc1F)C(C(=O)NC1CCCCC1)c1ccccc1F (centres undefined)	5.6	4.17	7.7	11.9	10.1	6.5	> 20	2.1	0.4	Active				
C#CC(=O)N(c1cccc(C(F)(F)F)c1)C(C(=O)NCc1ccccc1)c1cccs1 (centres undefined)	7.1	3.86	7.3	9	16.1	4.2	> 20	1.2	0.7	Active				
CC[C@@]1(O)C(=O)OCc2c1cc1n(c2=O)Cc2cc3ccccc3nc2-1 [CAMPTOTHECIN]		1.67												
C#CC(=O)N(Cc1ccco1)C(C(=O)NC1CCCC1)c1ccccc1F (centres undefined)	4.3	2.39	> 10	10.5	13	1.7	> 20	2.9	1.2	Active				
C#CC(=O)N(c1cc(OC)ccc1OC)C(C(=O)NC1CCCC1)c1cccs1 (centres undefined)	1.5	2.26	1.6	5.7	4.7	0.5	5.7	0.3	0.3	Active				
